# From PubChem BioAssay
# Only some compounds are listed: those with a hit (about 2.1% of all), similar ones and a draw of the others.
# LMPTP block = blocks human LMPTP phosphatase; P24666; 360,000 tested, 0.22% active; recombinant LMPTP-A, OMFP fluorogenic substrate, fluorescence intensity; inhibition, % at 20 µM;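 active means compounds that cut the enzyme signal by at least half of the control window in the single-dose screen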;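 further: plate controls were DMSO wells with enzyme plus substrate for no effect and substrate without enzyme for full effect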
# Target sequence (P24666 whole entry, looked up): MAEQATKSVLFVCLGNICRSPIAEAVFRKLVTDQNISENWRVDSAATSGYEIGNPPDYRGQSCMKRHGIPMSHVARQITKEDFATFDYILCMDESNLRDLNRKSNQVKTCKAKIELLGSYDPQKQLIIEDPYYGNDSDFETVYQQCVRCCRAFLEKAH
#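 Test system: LMPTP-A, protein tyrosine phosphatase of low molecular weight; Input: 0.625 nM enzyme; Incubation: 50 min dark incubation at room temperature; Signal: endpoint fluorescence intensity from OMFP dephosphorylation; Read-out basis: % inhibition versus control wells.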
# STEP block = STEP (human) phosphatase inhibition; recombinant STEP, OMFP fluorogenic substrate, fluorescence; P54829; 360,000 tested, 0.25% active; inhibition, % at 20 µM; AID 588621;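 active means inhibition at 20 µM, scaled per plate between control wells, above about 37%, limit read from the data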;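 further: 0% = DMSO with enzyme and substrate and 100% = substrate only without enzyme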
#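 System: STEP phosphatase, cell-free reaction; Buffer or medium: Bis-Tris pH 6.0 buffer with DTT, detergent; Incubation: 20 min at room temperature, dark; Measured by: fluorescence, 480/540 nm.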
# GRK2 inh = blocks RNA aptamer binding to human GRK2 | P25098 | bead flow cytometry, FAM-aptamer displacement from GRK2 | inhibition of aptamer binding, % at 10 µM | 330,000 tested, 0.59% active | AID 488847;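 active means inhibition of aptamer binding above 40%, roughly 3 SD of noise, on plates passing a quality check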;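 further: median bead fluorescence of bound FAM aptamer so fluorescent compounds give negative values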
# Scp1 inh = blocks human Scp-1 phosphatase activity; inhibition, % at 20 µM; Q9GZU7; Recombinant Scp1, phosphopeptide, malachite green phosphate absorbance; 340,000 tested, 0.88% active; AID 493091;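 active means inhibition above about 50% at 20 µM, limit read from the data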;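 further: plate controls were DMSO wells with enzyme for no effect and wells lacking enzyme for full effect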
# Target sequence (Q9GZU7 76-261 limits assumed): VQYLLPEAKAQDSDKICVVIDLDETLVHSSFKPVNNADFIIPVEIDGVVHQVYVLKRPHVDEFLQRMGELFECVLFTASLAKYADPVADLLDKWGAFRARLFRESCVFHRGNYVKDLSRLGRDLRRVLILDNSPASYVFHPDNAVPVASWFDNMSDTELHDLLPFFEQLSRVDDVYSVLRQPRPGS
#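 Material: truncated SCP-1 phosphatase (76-261aa) / Buffer or medium: 50 mM Tris acetate pH 5.5, 0.005% Tween-20, 10 mM MgCl2 / Compound dosing: one concentration, 20 µM, with 1.0% DMSO / Incubation: 45 min room-temperature reaction, 5 min colour, 30 min stabiliser / Detection: colorimetric free-phosphate detection, absorbance 630 nm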
# DNMT1 inh = DNMT1 (human) enzyme inhibition. AID 588458. inhibition (reported as % activation of signal), % at 10 µM. P26358. 360,000 tested, 0.83% active. DNMT1 molecular beacon, Hinp1I cleavage, fluorescence; in the data active means inhibition above about 50%
# SUMO1-SIM PPI = SUMO1-SIM interaction modulation; 360,000 tested, 0.33% active; P63165; SUMO1 binding to a labelled peptide, TR-FRET, 1 h; inhibition, % at 20 µM; in the data active means inhibition above about 37%
# Target sequence (P63165 whole entry, looked up): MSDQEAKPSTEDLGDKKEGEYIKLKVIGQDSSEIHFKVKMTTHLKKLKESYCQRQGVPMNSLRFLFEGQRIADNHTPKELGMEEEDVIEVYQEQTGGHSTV
# DNMT1 confirm = confirmation of human DNMT1 inhibitors; shares compounds with DNMT1 inh; 2,300 tested, 8% active; DNMT1 molecular beacon HinP1I cleavage, fluorescence; inhibition, % at 10 µM;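 active means average inhibition of at least 30% in the single-concentration confirmation test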
# Beacon interf = beacon fluorescence artifact counter-screen; activation (fluorescence interference), % at 10 µM; 2,300 tested, 1% active; AID 602387; DNMT1 molecular beacon spectral interference counterscreen, fluorescence 485/520; shares compounds with DNMT1 inh;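 active means activation of at least 30% at 10 µM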;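 further: DNMT1 catalytic domain with a HinP1I cleavage step and a FAM/dabcyl DNA beacon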
# Numbers without * were called inactive; . = no result shown.
SMILES,LMPTP block,STEP block,GRK2 inh,Scp1 inh,DNMT1 inh,SUMO1-SIM PPI,DNMT1 confirm,Beacon interf
Cc1ccc(S(=O)(=O)N2CCCCC2)cc1NC(=O)CCN1C(=O)C2CC=CCC2C1=O (stereo not drawn),-2,0,0,-5,-1,0,.,.
CCOC(=O)c1cc(-c2ccc([N+](=O)[O-])cc2)nc2c1c(=O)[nH]c(=O)n2Cc1ccccc1,1,8,5,-5,86*,19,3,1
O=C(Cn1c2ccccc2c(=O)c2cc([N+](=O)[O-])ccc21)Nc1ccccc1Cl,18,8,1,36,56*,-12,4,-5
c1coc(-c2nc3ccccc3nc2-c2ccco2)c1,21,9,6,44,103*,30,1,4
CC(=O)Nc1ccc(SCC(=O)Nc2cc(C)on2)cc1,-1,4,0,-7,-1,3,.,.
CCN(CC)c1ccc(S(=O)(=O)N2CCOCC2)cc1NC(=O)CN1CCN(Cc2ccccc2)CC1,-1,3,1,-9,58*,3,0,4
O=C(COc1ccc(S(=O)(=O)N2CCCC2)cc1)NCc1ccco1,0,3,0,26,18,2,.,.
COc1ccc(Cl)cc1N(CC(=O)NC(C(C)C)C(C)C)S(C)(=O)=O,-1,0,4,-5,3,5,.,.
O=C(Nc1cccc(-c2nc3ncccc3o2)c1)c1cc2ccccc2o1,2,-3,0,3,1,-2,.,.
O=C(COc1ccccc1[N+](=O)[O-])Nc1ccc(NC(=O)c2cc3ccccc3o2)cc1,20,13,0,29,59*,35,2,-4
COc1ccc(CN2CCNC(=O)C2CC(=O)N(C)C2CCOCC2)cc1OC (stereo not drawn),1,0,.,.,-1,-4,.,.
O=C(N/N=C/c1cc(Br)c(Br)o1)c1ccc2c(c1)OCCO2,35,10,15,84*,72*,3,14,0
COC(=O)CCC(C)C1CCC2C3CCC4CC(O)CCC4(C)C3=CC(=O)C12C (stereo not drawn),1,-3,.,-5,-2,5,.,.
CNC(=O)COC(=O)c1cc(-c2ccco2)nc2ccccc12,12,4,0,76*,56*,-9,19,2
O=C(/C=C/c1ccc(Cl)cc1Cl)N1CCN(c2ccccc2[N+](=O)[O-])CC1,7,4,0,-14,92*,0,1,-2
O=C(NCC(F)(F)F)c1cc2c(c(-c3cccc(-c4ccccc4F)c3)n1)[C@@H](CCO)N(C(=O)CC1CC1)C2,1,.,.,.,.,0,.,.
CC(C)(C)c1ccc(S(=O)(=O)N2CCN(CC(=O)NC(=O)NC3CCCCC3)CC2)cc1,2,-1,0,-3,4,-4,.,.
COC(=O)C1CCN(C2CN(Cc3ccc([N+](=O)[O-])cc3)S(=O)(=O)C2)CC1 (stereo not drawn),3,0,.,.,9,-15,.,.
Cn1c(-c2cccc(OCc3ccccc3)c2)nc2c1c(=O)[nH]c(=O)n2Cc1ccccc1,0,0,0,-2,57*,-11,2,-3
COC(=O)C(C)n1cnc2c(nnn2-c2cccc(OC)c2)c1=O (stereo not drawn),-1,-5,2,-2,7,0,.,.
O=C(NCC[C@@H]1CC[C@@H](NS(=O)(=O)c2ccccc2)[C@@H](CO)O1)c1cc(Cl)cc(Cl)c1,-2,.,.,.,.,3,.,.
COc1ccc2nc(N3CCCC3)[nH]c2c1,-1,1,0,-8,88*,-1,6,2
O=c1oc2c(O)cccc2cc1-c1nc2ccccc2[nH]1,66*,3,0,9,63*,-4,15,20
COCCNCCCCSc1ccc(Cl)cc1,-2,-1,0,1,75*,-2,0,0
COc1ccc(CN(C)C[C@H]2OCCCC[C@H](C)Oc3ccc(NC(=O)CCC(F)(F)F)cc3C(=O)N([C@@H](C)CO)C[C@@H]2C)cc1,2,1,.,.,5,2,.,.
